Compound activity from PubChem.
MrgX1 allo act – human MrgX1 positive allosteric modulation, primary screen. MrgX1-HEK293, Fluo-4 calcium flux, FDSS; active compounds read high. B-score at 10 µM. 0.63% of 310,000 active. AID 588675;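 active means plate-corrected calcium response at least 3 library SD above typical, normal starting fluorescence, not activating the receptor alone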;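 further: compound read alongside a low EC10 to EC30 dose of BAM8-22 agonist; peak minus trough fluorescence over baseline measured at the second addition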
Target sequence (Q96LB2 whole entry, looked up): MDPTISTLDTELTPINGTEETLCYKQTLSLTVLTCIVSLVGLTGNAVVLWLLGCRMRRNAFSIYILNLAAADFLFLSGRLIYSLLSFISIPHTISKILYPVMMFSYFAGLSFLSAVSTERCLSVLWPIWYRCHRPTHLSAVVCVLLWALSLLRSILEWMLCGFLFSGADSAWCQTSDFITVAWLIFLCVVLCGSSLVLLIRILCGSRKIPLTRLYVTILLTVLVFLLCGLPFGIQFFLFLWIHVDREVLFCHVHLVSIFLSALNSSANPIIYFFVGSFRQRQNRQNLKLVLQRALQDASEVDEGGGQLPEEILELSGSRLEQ
MrgX1 antagonist – antagonists of human MrgX1 receptor. MRGX1-HEK293 calcium flux, Fluo-4, BAM8-22 antagonism; active compounds read low. B-score at 10 µM. 1.3% of 310,000 active. AID 588676;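 active means calcium-response B-score plate-corrected more than 3 library SD below zero, starting fluorescence within 5 deviations, no agonist response on first addition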;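 further: peak minus trough fluorescence over baseline after final BAM8-22 challenge near maximal dose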
MrgX1 agonist – agonists of human MrgX1 receptor; Q96LB2; AID 588627; B-score at 10 µM; MrgX1-HEK293 cells, Fluo-4 calcium fluorescence, agonist mode; active compounds read high; 0.44% of 310,000 active;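 active means calcium response B-score plate-corrected fluorescence ratio at least 3 library SD, with starting fluorescence B-score inside 5 SD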
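Material: MrgX1-expressing HEK293 cells; input: 15,000 cells per well; doses: test compound given as first of three sequential additions; schedule: overnight plating before 1 h dye loading; technique: Fluo-4 NW calcium-flux fluorescence, kinetic read; evaluation: baseline-normalised fluorescence change ratio, B-scored; control set: plate-wise positive and negative controls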
RGS4 inh – inhibitors of human RGS4; 0.45% of 310,000 active; B-score at 10 µM; HEK293 M3R/RGS4 inducible, Fluo-4 calcium flux; active compounds read high; triggered by carbachol at its EC20;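 active means B-score, a plate-corrected calcium signal, over three deviations above library mean, with baseline fluorescence within five deviations of library mean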;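 further: RGS4 expression induced by doxycycline in cells with stable M3 receptor; B-score is computed from the integrated fluorescence ratio over baseline after carbachol; higher B-score means a larger calcium signal and so more RGS4 inhibition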
Target sequence (P49798 whole entry, looked up): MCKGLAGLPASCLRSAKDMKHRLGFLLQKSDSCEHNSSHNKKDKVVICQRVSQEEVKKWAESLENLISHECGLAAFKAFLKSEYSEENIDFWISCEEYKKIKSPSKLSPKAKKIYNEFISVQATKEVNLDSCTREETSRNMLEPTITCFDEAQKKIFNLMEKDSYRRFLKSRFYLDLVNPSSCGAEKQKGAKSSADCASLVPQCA
RGS4 pot – RGS4 potentiation or activation; B-score at 10 µM; 0.92% of 310,000 active; HEK293 M3R/inducible RGS4, carbachol calcium flux Fluo4; active compounds read low; AID 463111;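 active means B-score of the integrated calcium signal more than 4 SD below the library mean, with starting fluorescence not abnormally high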;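 further: negative B-score means reduced calcium response which marks RGS4 activation or potentiation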
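test system = M3R-expressing HEK293 line, RGS4 induced by doxycycline | probe or stimulus = carbachol at ECmax as muscarinic agonist stimulus | timing = dye loading 30 min 37 °C, buffer rest 30 min RT | signal = calcium dye Fluo4 fluorescence | evaluation = B score from integrated fluorescence ratio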
MrgX1 antag conf – human MrgX1 receptor antagonism, re-confirmation screen | remaining BAM8-22 calcium response % of control (active compounds read low), % at 10 µM | MrgX1-HEK293, BAM8-22 calcium flux, Fluo-4; active compounds read low | 19% of 2,300 active | shares compounds with MrgX1 antagonist;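 active means remaining agonist calcium response no higher than 100% minus 3 SD of agonist-only control wells, with starting fluorescence near control levels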;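 further: agonist BAM8-22 given at a near maximal EC90 to ECmax level; peak minus minimum fluorescence divided by baseline after agonist addition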
HEK293 Ca flux – MrgX1 antagonist counter-screen hit in parental HEK293 cells; Fluo-4 calcium fluorescence, FDSS; fluorescence ratio F(max-min)/F0 at 10 µM; 2% of 4,000 active; shares compounds with MrgX1 antagonist;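 active means duplicate-averaged calcium fluorescence ratio at least three times the standard deviation of buffer wells, a nonspecific response in parental cells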
HEK293 Ca counter – MrgX1 allosteric activator counter-screen hit in parental HEK293 cells. shares compounds with MrgX1 antagonist. parental HEK293 calcium flux, Fluo-4 fluorescence ratio; active compounds read high. fluorescence ratio F(max-min)/F0 at 10 µM. 0.4% of 4,000 active. AID 624114;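 active means calcium fluorescence ratio, averaged over duplicates, at least 3 SD of the buffer-well ratio, meaning a nonspecific response in receptor-free cells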;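 further: untransfected parental HEK293 lacking MrgX1 used as counterscreen for MrgX1 allosteric activators; fluorescence change taken during the second addition on a kinetic imager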
HEK293 Ca cntr2 – counter-screen for MrgX1 activators: effect in parental HEK293 cells; AID 624115; shares compounds with MrgX1 antagonist; Fluo-4 calcium fluorescence (FDSS); active compounds read high; 8.7% of 4,000 active; fluorescence ratio F(max-min)/F0 at 10 µM;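 active means calcium fluorescence ratio at least three times the spread of buffer wells, meaning a non-specific response in parental cells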
Starred values were filed as active, the others as inactive; i = inactive; nt = not tested or not shown. A selection: hits, their analogues and other compounds. The true share with any hit is near 3.5%.

SMILES	MrgX1 allo act	MrgX1 antagonist	MrgX1 agonist	RGS4 inh	RGS4 pot	MrgX1 antag conf	HEK293 Ca flux	HEK293 Ca counter	HEK293 Ca cntr2
Brc1ccc2nc(-c3c[nH]c4ccccc34)cn2c1	i	-5.4*	i	i	i	i	i	i	i
CC(C)C(c1nnnn1C1CCCC1)N1CCCc2ccccc21 (stereo not drawn)	i	-6.1*	i	i	i	i	i	i	i
CCOc1ccc(NC(=O)CN2CCN(S(=O)(=O)c3ccc(Cl)cc3)CC2)cc1	i	-4.5*	i	i	i	i	i	i	i
Cc1nc2sc(C(c3ccco3)N3CCC(C)CC3)c(O)n2n1 (stereo not drawn)	i	-5.2*	i	i	i	i	i	i	i
C#CCOCCOCCOCCNc1nc(N2CCN(C(=O)CCCCCCCCCCNC(=O)[C@H]([C@@H](C)CC)n3cc(CCCCCN)nn3)CC2)nc(N2CCN(C(=O)CCCCCCCCCCNC(=O)[C@@H]([C@H](C)O)n3cc(C)nn3)CC2)n1	i	i	i	nt	nt	nt	nt	nt	nt
CC(=O)NC(CC(=O)NCCc1ccccc1)c1ccccc1 (stereo not drawn)	i	-4.9*	i	i	i	i	i	i	i
CCOC(=O)c1ccc(Cl)c(NC(=O)c2ccc(-c3ccccc3)cc2)c1	i	i	i	i	i	nt	nt	nt	nt
CCN(c1ccccc1)P(=O)(Nc1ccccc1)Nc1ccccc1	i	i	i	i	i	nt	nt	nt	nt
Cc1ccc(S(=O)(=O)N(C)C)cc1NC(=O)COC(=O)C1CCN(S(=O)(=O)c2cccs2)CC1	i	i	i	i	i	nt	nt	nt	nt
CC1CN(C(=O)c2cccc(Oc3ccccc3)c2)CC(C)O1 (stereo not drawn)	i	-4.7*	i	i	i	i	i	i	i
COC(=O)Cc1ccc(NC(=S)Nc2cccc(C)n2)cc1	i	i	i	i	i	nt	nt	nt	nt
Cc1ccc(N2CC(C(=O)Nc3c4c(nn3C(C)(C)C)CS(=O)(=O)C4)CC2=O)cc1C (stereo not drawn)	i	i	i	i	i	nt	nt	nt	nt
COc1ccc(/C=C/C(O)=C2/C(=O)N(C)C3(C)CC2c2ccccc2O3)cc1 (stereo not drawn)	i	i	i	i	i	nt	nt	nt	nt
O=C(COC(=O)/C=C/c1ccc(C(F)(F)F)cc1)NCC1CCCCC1	i	i	i	i	i	nt	nt	nt	nt
CN(C(=O)CSc1nnc(-c2ccccc2F)o1)c1ccccc1	i	i	i	i	i	nt	nt	nt	nt
Cn1nc(CC(=O)NC2CCCCCCCCCCC2)c2ccccc2c1=O	i	i	i	i	i	nt	nt	nt	nt
Cc1ccc2c(c1)cc(CN(Cc1cccnc1)C(=O)c1ccccc1)c1nnnn12	i	i	i	i	i	nt	nt	nt	nt
COc1ccc(N2CC(C(=O)Nc3ccccc3N3CCCC3)CC2=O)c(OC)c1 (stereo not drawn)	i	-5.8*	i	i	i	i	i	i	i
COc1ccc(/C=C/CN2CCCC(CO)(Cc3cccc(Cl)c3)C2)cc1 (stereo not drawn)	i	i	i	i	i	nt	nt	nt	nt
O=C(NC1CCN(Cc2ccccc2)CC1)c1ccccc1OCc1ccccc1	i	i	i	i	i	nt	nt	nt	nt
Cc1ccc(C)c(NC(=O)CS(=O)(=O)c2cn(C)c3ccccc23)c1	i	-13*	i	i	i	i	i	i	i
CCn1c(SCC(=O)Nc2ccc(C(C)=O)cc2)nc2nc3c(cc2c1=O)CCCC3	i	-5.8*	i	i	i	i	i	i	i
CCCNC(=O)C(NS(=O)(=O)c1cccc2nsnc12)c1ccccc1 (stereo not drawn)	i	-6.9*	i	i	i	i	i	i	i
Cc1ccc(OCCCn2ccnc2)c(Br)c1	i	i	i	i	i	nt	nt	nt	nt
CCOc1ccc(S(=O)(=O)Nc2cc(Cl)ccc2O)cc1	i	-4.6*	i	i	i	85%*	i	i	i
SMILES	MrgX1 allo act	MrgX1 antagonist	MrgX1 agonist	RGS4 inh	RGS4 pot	MrgX1 antag conf	HEK293 Ca flux	HEK293 Ca counter	HEK293 Ca cntr2
COc1cccc(CN2CCCC(C(=O)c3ccc4c(c3)OCO4)C2)c1O (stereo not drawn)	i	i	i	i	i	nt	nt	nt	nt
O=C(Cn1cc2c(n1)CCCC2)N1CCOCC1	i	-5.4*	i	i	i	i	i	i	i
Cc1oc(C(C)(C)C)cc1C(N)=O	i	i	i	i	i	nt	nt	nt	nt
COc1cc(CNn2cn[nH]c2=S)ccc1OCC(=O)NC(C)(C)C	i	-4.6*	i	i	i	i	i	i	i
CCCC(C)NC(C)C(=O)NC1CCCC1 (stereo not drawn)	i	-5*	i	i	i	i	i	i	i
CN(C)CCN1CC(O)=C(c2nc3ccccc3s2)C1=N	i	-5.7*	i	i	i	i	i	i	i
CC(C)OC(=O)c1ccc(COC(=O)c2cnccn2)cc1	i	-5.4*	i	i	i	i	i	i	i
COc1ccc(OC)c(S(=O)(=O)N2CCN(c3ccccc3)CC2)c1	i	i	i	i	i	nt	nt	nt	nt
O=C(CSc1nc2scc(-c3ccccc3)c2c(=O)[nH]1)N1CCOCC1	i	-9.1*	i	i	i	i	i	i	i
CCN(C(=O)CN1C(=O)S/C(=C\C=C\c2ccccc2)C1=O)C1CCS(=O)(=O)C1 (stereo not drawn)	i	i	i	i	i	nt	nt	nt	nt
Cc1ccc(S(=O)(=O)O/N=C2\CCCc3ccccc32)cc1	i	i	i	i	i	nt	nt	nt	nt
